ChEMBL document CHEMBL4406880, “Design, synthesis, and bioactivity of dihydropyrimidine derivatives as kinesin spindle protein inhibitors” (Bioorg Med Chem, 2019)

How the values were obtained:
Format in all cases: functional
MDA-MB-231 = assay: Growth inhibition of human MDA-MB-231 cells assessed as cell viability at 0.001 uM incubated for 48 hrs by sulforhodamine B assay relative to control; details: MDA-MB-231, 48 h, read-out: Activity
DU-145 [1] = assay: Growth inhibition of human DU145 cells assessed as cell viability at 1 uM incubated for 48 hrs by sulforhodamine B assay; details: DU-145, 48 h, read-out: Activity
MCF7 = assay: Growth inhibition of human MCF7 cells assessed as cell viability at 0.1 uM incubated for 48 hrs by sulforhodamine B assay; details: MCF7, 48 h, read-out: Activity
OVCAR-8 = assay: Growth inhibition of human OVCAR8 cells assessed as cell viability at 1 uM incubated for 48 hrs by sulforhodamine B assay; details: OVCAR-8, 48 h, read-out: Activity
TK-10 = assay: Growth inhibition of human TK10 cells assessed as cell viability at 0.1 uM incubated for 48 hrs by sulforhodamine B assay; details: TK-10, 48 h, read-out: Activity
NCI-H460 [2] = assay: Growth inhibition of human NCI-H460 cells assessed as cell viability at 0.001 uM incubated for 48 hrs by sulforhodamine B assay relative to control; details: NCI-H460, 48 h, read-out: Activity
NCI-H226 [3] = assay: Growth inhibition of human NCI-H226 cells assessed as cell viability at 1 uM incubated for 48 hrs by sulforhodamine B assay; details: NCI-H226, 48 h, read-out: Activity
Hs-578T = assay: Growth inhibition of human Hs 578T cells assessed as cell viability at 100 uM incubated for 48 hrs by sulforhodamine B assay; details: read-out: Activity
M14 = assay: Growth inhibition of human M14 cells incubated for 48 hrs by sulforhodamine B assay; details: M14, 48 h
Summary of the method: (§1)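 NCI-60 five-dose SRB assay in RPMI 1640 with 5% FBS, 37 °C, 5% CO2. Compound given at five tenfold dilutions, 0.01–100 µM, for 48 h. Adherent cells fixed with TCA, suspension cells with 16% final TCA. Bound SRB read at 515 nm and growth calculated against time-zero and untreated controls. GI50 taken from dose–response curves as the concentration giving a 50% decrease in net cell growth.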

HOP-92 = assay: Growth inhibition of human HOP92 cells assessed as cell viability at 100 uM incubated for 48 hrs by sulforhodamine B assay; details: HOP-92, 48 h, read-out: Activity
PC-3 = assay: Growth inhibition of human PC3 cells assessed as cell viability at 1 uM incubated for 48 hrs by sulforhodamine B assay; details: PC-3, 48 h, read-out: Activity
SK-MEL-2 [4] = assay: Growth inhibition of human SK-MEL-2 cells assessed as cell viability at 0.1 uM incubated for 48 hrs by sulforhodamine B assay; details: SK-MEL-2, 48 h, read-out: Activity
SK-OV-3 = assay: Growth inhibition of human SKOV3 cells incubated for 48 hrs by sulforhodamine B assay; details: SK-OV-3, 48 h
Summary of the method: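 NCI-60 five-dose SRB assay. Cells were exposed for 48 h to tenfold dilutions of 0.01, 0.1, 1, 10 and 100 µM, in RPMI 1640 with 5% FBS. Plates fixed with TCA at the time of drug addition served as the time-zero reference. GI50 is the concentration giving a 50% reduction in net growth. TGI is total growth inhibition. LC50 is a net 50% loss of the initial cells.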

OVCAR-5 = assay: Growth inhibition of human OVCAR5 cells assessed as cell viability at 0.001 uM incubated for 48 hrs by sulforhodamine B assay relative to control; details: OVCAR-5, 48 h, read-out: Activity
NCI-H322M = assay: Growth inhibition of human NCI-H322M cells incubated for 48 hrs by sulforhodamine B assay
Summary of the method: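 NCI-60 five-dose assay, SRB end-point, same culture conditions. Compound is tested at tenfold dilutions of 0.01, 0.1, 1, 10 and 100 µM for 48 h at 37 °C, with DMSO/PBS vehicle controls. Percentage growth at each concentration is taken against untreated cells and a time-zero plate. GI50 is 50% net growth decrease, TGI is total growth inhibition, and LC50 is 50% loss of initial cells.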

RXF 393 = assay: Growth inhibition of human RXF393 cells assessed as cell viability at 0.001 uM incubated for 48 hrs by sulforhodamine B assay relative to control; details: RXF 393, 48 h, read-out: Activity
NCI-H226 [5] = assay: Growth inhibition of human NCI-H226 cells assessed as cell viability at 0.1 uM incubated for 48 hrs by sulforhodamine B assay; details: NCI-H226, 48 h, read-out: Activity
HOP-62 = assay: Growth inhibition of human HOP62 cells assessed as cell viability at 100 uM incubated for 48 hrs by sulforhodamine B assay; details: HOP-62, 48 h, read-out: Activity
EKVX = assay: Growth inhibition of human EKVX cells assessed as cell viability at 0.1 uM incubated for 48 hrs by sulforhodamine B assay; details: read-out: Activity
SK-MEL-2 [6] = assay: Growth inhibition of human SK-MEL-2 cells assessed as cell viability at 1 uM incubated for 48 hrs by sulforhodamine B assay; details: SK-MEL-2, 48 h, read-out: Activity
DU-145 [7] = assay: Growth inhibition of human DU145 cells assessed as cell viability at 0.001 uM incubated for 48 hrs by sulforhodamine B assay relative to control; details: DU-145, 48 h, read-out: Activity
NCI-H226 [8] = assay: Growth inhibition of human NCI-H226 cells assessed as cell viability at 0.001 uM incubated for 48 hrs by sulforhodamine B assay relative to control; details: NCI-H226, 48 h, read-out: Activity
CCRF-CEM = assay: Growth inhibition of human CCRF-CEM cells assessed as cell viability at 0.001 uM incubated for 48 hrs by sulforhodamine B assay relative to control; details: read-out: Activity
MOLT-4 = assay: Growth inhibition of human MOLT4 cells assessed as cell viability at 100 uM incubated for 48 hrs by sulforhodamine B assay; details: MOLT-4, 48 h, read-out: Activity
NCI-H460 [9] = assay: Growth inhibition of human NCI-H460 cells incubated for 48 hrs by sulforhodamine B assay; details: NCI-H460, 48 h; summary of the method: as §1
A549 = assay: Growth inhibition of human A549/ATCC cells assessed as cell viability at 0.001 uM incubated for 48 hrs by sulforhodamine B assay relative to control; details: A549, 48 h, read-out: Activity
HCT-15 = assay: Growth inhibition of human HCT15 cells assessed as cell viability at 0.001 uM incubated for 48 hrs by sulforhodamine B assay relative to control; details: HCT-15, 48 h, read-out: Activity
[10] = read-out: LC50 (the source's name)
[11] = read-out: pLC50 (the source's name) (converted)

Compound CC1=C(C(=O)OCc2ccccc2)C(c2ccc3c(c2)OCO3)n2c(nc3ccccc32)N1 (racemic) has a viability at 0.001 µM (MDA-MB-231) of 97%, a viability at 1 µM (DU-145 [1]) of 33% and a viability at 0.1 µM (MCF7) of 87%. It also gave a viability at 1 µM (OVCAR-8) of 38%, a viability at 0.1 µM (TK-10) of 91% and a viability at 0.001 µM (NCI-H460 [2]) of 98%. It also gave a viability at 1 µM (NCI-H226 [3]) of 66%, a viability at 100 µM (Hs-578T) of -24% and a GI50 (M14; read-out: GI50) of 0.46 µM. It also gave an LC50 (50% net cell kill) (M14; read-out: LC50) of over 100 µM, a TGI (M14; read-out: TGI) of over 100 µM and a GI50 (M14; read-out: pGI50 (converted)) of 0.468 µM. It also gave an LC50 (50% net cell kill) (M14; read-out: pLC50 (converted)) of over 100 µM, a TGI (M14; read-out: pTGI) of over 100 µM and a viability at 100 µM (HOP-92) of 53%. It also gave a viability at 1 µM (PC-3) of 35%, a viability at 0.1 µM (SK-MEL-2 [4]) of 101% and a GI50 (SK-OV-3; read-out: GI50) of 0.47 µM. For the same compound, the CC50 (SK-OV-3; [10]) was over 100 µM, the TGI (SK-OV-3; read-out: TGI) was over 100 µM and the GI50 (SK-OV-3; read-out: pGI50 (converted)) was 0.468 µM. For the same compound, the CC50 (SK-OV-3; [11]) was over 100 µM, the TGI (SK-OV-3; read-out: pTGI) was over 100 µM and the viability at 0.001 µM (OVCAR-5) was 93%. It also gave an LC50 (concentration killing 50% of initial cells) (NCI-H322M; read-out: LC50) of over 100 µM, a TGI (NCI-H322M; read-out: TGI) of over 100 µM and an LC50 (concentration killing 50% of initial cells) (NCI-H322M; read-out: pLC50 (converted)) of over 100 µM. For the same compound, the TGI (NCI-H322M; read-out: pTGI) was over 100 µM, the viability at 0.001 µM (RXF 393) was 92% and the viability at 0.1 µM (NCI-H226 [5]) was 97%. It also gave a viability at 100 µM (HOP-62) of 31%, a viability at 0.1 µM (EKVX) of 95% and a viability at 1 µM (SK-MEL-2 [6]) of 52%. The viability at 0.001 µM (DU-145 [7]) was 102%, the viability at 0.001 µM (NCI-H226 [8]) was 93% and the viability at 0.001 µM (CCRF-CEM) was 101%. For the same compound, the viability at 100 µM (MOLT-4) was 33%, the GI50 (NCI-H460 [9]; read-out: GI50) was 0.36 µM and the CC50 (NCI-H460 [9]; [10]) was over 100 µM. For the same compound, the TGI (NCI-H460 [9]; read-out: TGI) was over 100 µM, the GI50 (NCI-H460 [9]; read-out: pGI50 (converted)) was 0.363 µM and the CC50 (NCI-H460 [9]; [11]) was over 100 µM. The TGI (NCI-H460 [9]; read-out: pTGI) was over 100 µM, the viability at 0.001 µM (A549) was 95% and the viability at 0.001 µM (HCT-15) was 92%.
